High-throughput results: PubChem, Sanford-Burnham Center for Chemical Genomics
Rows were chosen to be rich in hits. Some 1.9% of all compounds tested hit in one or more screens of this group.
DNMT1 inh = inhibitors of human DNMT1. 0.83% of 360,000 active. P26358. inhibition (reported as % activation of signal), % at 10 µM. DNMT1 molecular beacon, Hinp1I cleavage, fluorescence; in the data active = inhibition above about 50%
Target sequence (P26358 504-1616 limits assumed): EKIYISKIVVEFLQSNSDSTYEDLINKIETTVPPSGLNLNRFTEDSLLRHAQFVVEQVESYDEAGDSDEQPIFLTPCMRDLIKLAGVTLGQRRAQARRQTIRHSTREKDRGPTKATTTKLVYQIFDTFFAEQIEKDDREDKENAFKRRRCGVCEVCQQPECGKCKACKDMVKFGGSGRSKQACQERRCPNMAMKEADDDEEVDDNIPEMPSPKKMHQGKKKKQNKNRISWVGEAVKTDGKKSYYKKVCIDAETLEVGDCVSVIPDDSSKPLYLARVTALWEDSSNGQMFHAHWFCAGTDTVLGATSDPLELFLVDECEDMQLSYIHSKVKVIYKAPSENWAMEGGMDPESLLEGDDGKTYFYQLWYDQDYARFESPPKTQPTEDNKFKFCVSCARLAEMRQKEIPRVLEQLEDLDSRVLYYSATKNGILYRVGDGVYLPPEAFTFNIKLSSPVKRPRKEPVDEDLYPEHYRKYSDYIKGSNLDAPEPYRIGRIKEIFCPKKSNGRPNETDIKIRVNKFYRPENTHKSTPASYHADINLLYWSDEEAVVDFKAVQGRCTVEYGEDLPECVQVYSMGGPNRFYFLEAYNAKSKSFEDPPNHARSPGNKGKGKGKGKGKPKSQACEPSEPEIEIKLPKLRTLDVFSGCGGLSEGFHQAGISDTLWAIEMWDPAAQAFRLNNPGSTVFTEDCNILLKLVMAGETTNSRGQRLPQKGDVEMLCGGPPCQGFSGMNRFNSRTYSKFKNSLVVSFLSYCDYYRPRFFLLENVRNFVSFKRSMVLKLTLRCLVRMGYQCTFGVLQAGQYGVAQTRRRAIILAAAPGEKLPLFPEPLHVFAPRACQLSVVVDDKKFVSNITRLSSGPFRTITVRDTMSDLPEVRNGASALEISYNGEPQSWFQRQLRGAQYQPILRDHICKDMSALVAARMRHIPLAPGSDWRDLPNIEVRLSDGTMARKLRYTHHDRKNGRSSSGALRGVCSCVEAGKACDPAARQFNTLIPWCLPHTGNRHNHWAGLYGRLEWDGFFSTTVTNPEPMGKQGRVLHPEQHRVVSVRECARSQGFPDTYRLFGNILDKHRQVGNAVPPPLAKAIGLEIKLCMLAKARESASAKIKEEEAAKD
CSN deneddyl inh = blocks human CSN-mediated cullin deneddylation. 0.38% of 360,000 active. inhibition, % at 12.5 µM. Purified CSN, SCF-Nedd8-OG deneddylation, fluorescence polarization. Q92905;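 active = pattern-corrected inhibition above about 35%, with an unprinted fluorescence ratio check between 0.5 and 1.5, limit read from the data, passing the limit was not always enough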;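 also: 0% = enzyme with substrate and 100% = substrate without enzyme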
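Assay system: HEK293T-derived human Csn5 enzyme; quantity: 0.24 nM enzyme; medium: Tris/NaCl/DTT buffer, pH 7.5; also added: substrate SCFSkp2-Nedd8OG, 10 nM; doses: 12.5 µM compound; schedule: 90 min reaction at room temperature; signal: FP; read-out: % inhibition of substrate cleavage by Csn5; benchmarks: substrate-only high control, full reaction low control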
STEP block = STEP (human) phosphatase inhibition; P54829; recombinant STEP, OMFP fluorogenic substrate, fluorescence; inhibition, % at 20 µM; 0.25% of 360,000 active;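 active = inhibition at 20 µM, scaled per plate between control wells, above about 37%, limit read from the data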;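 also: 0% = DMSO with enzyme and substrate and 100% = substrate only without enzyme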
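Material: STEP (striatal-enriched tyrosine phosphatase) enzyme, cell-free; Compound dosing: 20 µM single dose in 1% DMSO; Technique: fluorescence read at 480 nm ex / 540 nm em; Times: reaction 20 min, ambient temperature; Medium: 50 mM Bis-Tris pH 6.0 with 2.5 mM DTT and 0.005% Tween 20; Also added: OMFP at 25 µM.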
LMPTP block = blocks human LMPTP phosphatase. P24666. recombinant LMPTP-A, OMFP fluorogenic substrate, fluorescence intensity. inhibition, % at 20 µM. 0.22% of 360,000 active;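 active = compounds that cut the enzyme signal by at least half of the control window in the single-dose screen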;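 also: plate controls were DMSO wells with enzyme plus substrate for no effect and substrate without enzyme for full effect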
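Assay system: LMPTP-A, protein tyrosine phosphatase of low molecular weight / Medium: pH 6.0 Bis-Tris buffer with DTT and Triton X-100 / Schedule: 50 min enzyme reaction at room temperature, protected from light / Measured by: endpoint fluorescence intensity from OMFP dephosphorylation / Read-out basis: % inhibition relative to no-enzyme and uninhibited control wells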
SUMO1-SIM PPI = modulators of human SUMO1-mediated protein-protein interactions; P63165; SUMO1 binding to a labelled peptide, TR-FRET, 1 h; inhibition, % at 20 µM; 0.33% of 360,000 active; AID 602429; in the data active = inhibition above about 37%
Scp1 inh = blocks human Scp-1 phosphatase activity; inhibition, % at 20 µM; 0.88% of 340,000 active; Recombinant Scp1, phosphopeptide, malachite green phosphate absorbance;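 active = inhibition above about 50% at 20 µM, limit read from the data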;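 also: plate controls were DMSO wells with enzyme for no effect and wells lacking enzyme for full effect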
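Assay system: SCP-1 catalytic fragment, aa 76-261 | Buffer or medium: Tris acetate buffer pH 5.5 with MgCl2 and Tween-20 | Compound: One concentration, 20 µM, with 1.0% DMSO | Also added: Phospho 17-mer peptide substrate | Signal: Absorbance at 630 nm | Incubation: 45 min enzyme reaction at room temperature | Measure: % inhibition of SCP-1 phosphate liberation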
Starred values were filed as active, the others as inactive; . = not tested or not shown; + = active, no number.

SMILES	DNMT1 inh	CSN deneddyl inh	STEP block	LMPTP block	SUMO1-SIM PPI	Scp1 inh
Cn1cc([N+](=O)[O-])c(C(=O)Nc2ccc(-c3nc4ccccc4o3)cc2)n1	3.1	4.8	1.3	0.5	45.9*	14.7
NC(=O)Cn1cnc2c(nnn2-c2cccc(Cl)c2)c1=O	6.9	-0.8	1.3	-0.3	19.1	-3.4
CCOC(=O)Nc1cc2c(c(N)n1)N=C(c1ccccc1)CN2	53.4*	7.2	-0.4	2.0	-42.3	14.6
Cc1ccccc1C(=O)NC(CC(C)C)C(=O)OCc1cc(=O)n2cc(Br)ccc2n1 (stereo not drawn)	25.5	-7.2	-0.4	-0.4	-19.4	3.0
Cc1cnc(C(=O)OCC(=O)Nc2ccccc2-c2ccccc2)cn1	-0.5	2.8	0.2	-1.8	7.5	-3.6
CCC(C)Nc1nc(-c2ccc3c(c2)NC(=O)CO3)cs1 (stereo not drawn)	-5.7	5.4	-2.3	48.3*	-0.3	6.8
O=C(N1CCCCC1)C1(c2ccccc2)CCCCC1	-1.3	37.3*	-0.8	0.1	-1.9	-8.6
CC(C)C(=O)N[C@@H]1c2ccccc2CC[C@@H]1O	3.2	-3.5	-2.3	-1.8	0.1	3.9
O=C1NN(c2ccccc2)C(=O)/C1=C\c1ccc(-c2cc([N+](=O)[O-])ccc2O)o1	23.3	6.0	46.1*	84.1*	-1.0	87.3*
O=[N+]([O-])c1cccc(-c2c(-c3ccccc3)ncc3cc(F)ccc23)c1	-4.1	-2.7	3.6	1.3	-16.7	1.2
Cc1cc([N+](=O)[O-])nn1CCCC(=O)Nc1cccc(Cl)c1Cl	1.1	4.9	-1.9	-0.4	30.5	-19.9
COc1cc2cccc(OC)c(=O)c2c(O)c1OC	-1.4	5.1	2.0	0.4	-22.6	-3.7
CCOC(=O)c1cccc(N/C=C/C(=O)c2ccc(OC)c(OC)c2)c1	-12.9	92.2*	7.6	2.2	-16.4	-9.2
Cc1ccc(NC(=O)CN2C(=O)N/C(=C/c3cccn3-c3ccc(C(=O)O)cc3)C2=O)cc1	106.8*	28.8	97.0*	50.0*	49.4*	92.7*
O=C1CCCN1CCCNc1nc(NCc2ccccc2)nc2ccsc12	6.8	4.5	-0.4	67.5*	2.4	.
O=C(NCCc1ccccc1)c1ccc(-c2ccc(F)cc2)o1	6.6	5.5	-1.9	0.7	-4.5	26.4
COc1cc2nc(N3CCNCC3)nc(N)c2cc1OC	-2.0	115.9*	6.1	36.6	17.2	-9.0
CC(=O)c1nnn(-c2cccc(C#N)c2)c1C	-4.8	-4.6	1.0	-0.1	1.5	-1.2
CCOC(=O)C1CCN(c2nc3ccccc3nc2C(C#N)C(=O)OC(C)C)CC1 (stereo not drawn)	7.1	45.1*	-0.7	0.2	-8.0	-8.7
Nc1ccc(-c2c3ccc(=O)cc-3oc3cc(O)ccc23)cc1C(=O)O	+	-73.1	-60.1	10.2	-355.8	3.6
C[C@H](NC(=O)CC[C@H]1O[C@@H](n2ccc(=O)[nH]c2=O)[C@H](O)[C@@H]1O)C(=O)O	-0.2	-0.9	1.1	-3.9	-1.8	.
CCCCn1c(N)c(N(CC(C)C)C(=O)CSc2n[nH]c(-c3ccc(C)cc3)n2)c(=O)[nH]c1=O	3.8	-3.0	-3.2	-0.7	0.1	-1.2
O=C(NC(=S)Nc1ccc(-c2ccc(CO)o2)cc1)c1cccs1	76.6*	39.9*	5.1	52.0*	22.2	-8.7
O=S(=O)(c1ccc(F)c(Cl)c1)N1CCN(C/C=C/c2ccccc2)CC1	0.8	-0.2	3.2	1.6	41.3*	-1.7
Clc1ccc(-n2cnc3c(Cl)ncnc32)cc1Cl	10.0	2.3	-1.3	-3.3	1.0	-10.4
SMILES	DNMT1 inh	CSN deneddyl inh	STEP block	LMPTP block	SUMO1-SIM PPI	Scp1 inh
COc1ccc(-c2cc3c(=O)n(CC(=O)N4CCCC4)ncn3n2)cc1	13.6	1.8	-0.7	1.0	57.6*	-8.2
Cc1ccc(-c2nn(-c3ccccc3)cc2C2CC(c3cccs3)=NN2C(=O)CCCC(=O)O)cc1 (stereo not drawn)	-8.0	0.5	28.7	1.3	-11.1	89.1*
CCSC1=N/C(=C\c2ccc(-c3ccccc3[N+](=O)[O-])o2)C(=O)S1	-2.7	-46.9	1.4	5.1	-0.8	-19.6
NC(=O)CC(NC(=O)Cc1ccc(Br)cc1)c1ccc(NC2CCCCCCC2)c([N+](=O)[O-])c1 (stereo not drawn)	16.4	28.5	-2.3	4.1	-2.2	-4.4
CCOc1ccc2c(c1)S/C(=C\c1cccs1)C(=O)N2	5.1	39.5*	-0.6	2.3	-0.7	5.7
O=C(CSc1ccccc1F)NCC(c1cccs1)N1CCOCC1 (stereo not drawn)	-1.1	-0.1	-0.7	-0.3	1.4	-5.0
O=C(NN1C(=O)/C(=C/C=C/c2ccco2)SC1=S)c1ccncc1	83.7*	45.8	55.3*	44.6	101.4*	72.0*
O=C(Nc1ccc(-c2nc3ccccc3[nH]2)cc1)c1ccc2c(c1)OCO2	18.0	15.2	4.9	7.3	41.6*	0.5
Cc1ccc(-n2nnnc2SCC(=O)Nc2ccc3c(c2)COC3=O)cc1C	42.0	7.4	0.3	2.9	40.2*	-6.1
COc1ccc(OC)c(C(=O)CN2CCN(S(=O)(=O)c3ccc(Br)cc3)CC2)c1	-5.2	-2.1	6.7	-4.9	-0.5	-1.2
Cc1ccc(N=C2NC(=O)/C(=C\c3ccco3)S2)cc1	45.5	2.9	-4.8	2.0	-6.6	7.1
COC12CC(=O)C(C(C)=O)=C(O)C1(C)c1c(O)c(C)c(O)c(C(C)=O)c1O2 (stereo not drawn)	-20.3	42.9*	-6.8	-0.6	2.9	.
NC(=O)c1cc(S(=O)(=O)N2CCCC2)ccc1OCCOc1ccccc1F	-2.2	-3.6	-0.7	0.1	8.6	-2.7
Cc1ccc(NC(=O)COC(=O)CNC(=O)c2ccco2)cc1	-0.8	10.3	7.6	-0.9	2.2	-4.0
C#CCOCCOCCOCCNc1nc(N2CCN(C(=O)CCCCCCCCCCNC(=O)[C@@H](CCSC)n3cc(CCO)nn3)CC2)nc(N2CCN(C(=O)CCCCCCCCCCNC(=O)[C@H](CCCN=C(N)N)n3cc(C[C@@H](C)CC)nn3)CC2)n1	-105.6	130.7*	17.8	12.1	80.3*	42.7
CC1(C)Cc2c(sc(NC(=O)/C=C/C(=O)O)c2C#N)CO1	1.6	9.9	-0.8	-2.6	0.7	0.2
Cc1ccc2nc3c(cc(C(=O)NCc4ccccc4)c(=N)n3CCCn3ccnc3)c(=O)n2c1	12.8	-2.5	-0.1	56.6*	-24.1	2.5
Cc1ccc(C(C)NC(=O)C2CCCC2)cc1C (stereo not drawn)	-3.8	-5.1	2.4	-2.5	2.2	-0.6
COCCN(CC(=O)Nc1cccc(C)c1C)C(=O)c1cc2c(s1)CCC2	39.3	3.3	9.2	5.4	9.4	61.1*
CCCC1=NN2C(=N)/C(=C\c3cc(C)n(-c4cccc(C)c4)c3C)C(=O)N=C2S1	55.5*	2.0	-1.1	-1.4	-2.5	-4.4
